Experiment [1] addresses T1, Macrophage migration inhibitory factor homologue (Plasmodium falciparum (isolate 3D7), UniProt Q8I5C5).
T1 sequence (Q8I5C5 whole entry): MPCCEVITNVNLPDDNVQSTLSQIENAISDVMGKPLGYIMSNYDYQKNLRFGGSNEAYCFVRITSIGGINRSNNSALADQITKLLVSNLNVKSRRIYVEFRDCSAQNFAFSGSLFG
Nature of the experiment: Inhibition of recombinant Plasmodium falciparum MIF expressed in Escherichia coli BL21 (DE3) assessed as ketonization of enol form of 4-HPP substrate after 10 mins. The method, boiled down:
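PfMIF (75 nM trimer) in 25 mM potassium phosphate pH 7.4, preincubated 10 min with inhibitor at 1.5, 5 and 10 μM; DMSO vehicle 1% final. Started by adding enol 4-HPP (dissolved in absolute EtOH, stored −20°C) at varied concentrations. Enol-to-keto conversion read as fall in absorbance at 306 nm over 90 s; Ki values derived.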

The target of experiment [2] is T2, Macrophage migration inhibitory factor (Homo sapiens, UniProt P14174).
T2 sequence (P14174 whole entry): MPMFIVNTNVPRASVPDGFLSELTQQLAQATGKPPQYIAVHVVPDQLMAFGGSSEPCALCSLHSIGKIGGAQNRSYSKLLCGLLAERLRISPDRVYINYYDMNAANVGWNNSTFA
Nature of the experiment: Inhibition of human MIF.

Turning to `Cc1cc(O)cc(Oc2ccnc(-c3ccc(O)cc3)c2)c1`, in experiment [1], the Ki (usually the dissociation constant of the complex between target and ligand, obtained from inhibition or displacement) is given as “Not Active”.
Still for that read-out and setting: the same measure for `O=C1C(=O)N(CNc2ccc3ccccc3c2)c2ccccc21`: “Not Active”.
In the case of `O=C1N=C(Nc2cccc(O)c2)S/C1=C\c1cccc(O)c1`, the Ki in experiment [1] (read-out: Ki) worked out at 20.6 µM.
As to `CNC(=O)c1cccc2cccc(Sc3ccccc3C(=O)O)c12`, the Ki result in experiment [1] is reported as “Not Active”.
The same measure, in the same setting: then `COc1ccc(-c2ccc(Oc3cccc(OC)c3)cc2)cc1`, with “Not Active”; and `CN1C(=O)N[C@@H](c2ccccc2)C2=C1CN(c1cccc(C(=O)O)c1)C2=O`, with “Not Active”.
Regarding `COc1ccc(-c2cc(Oc3cccc(OC)c3)ccn2)cc1`, the Ki entry in experiment [1] is listed as “Not Active”.
As for `COc1cccc(Oc2ccc(-c3ccc(OC)c(OC)c3)cc2)c1`, the Ki result in experiment [1] was “Not Active”.
Regarding `Oc1cccc(Oc2ccc(-c3cccc(O)c3)nc2)c1`, the Ki in experiment [1] (read-out: Ki) worked out at 6.9 µM.
Turning to `CCc1ccc([C@H]2C[C@H](c3cccc(C)c3)n3ncnc3N2)cc1`, in experiment [1], the Ki result is “Not Active”.
As for `COc1ccc(-c2nnc3ccc(Oc4cccc(O)c4)nn23)cc1`, in experiment [1] (read-out: Ki), the Ki worked out at 122 µM.
The same measure, in the same setting: the same measure for `Cc1cc(Oc2cccc(C#N)c2)nc(-c2ccccc2)n1`: 1.6 µM; for `NC(=O)CSC1=Nc2ccccc2C2=N[C@H](Cc3c[nH]c4ccccc34)C(=O)N12`: 25.4 µM.
For `O=C(NCc1ccc(F)cc1F)Nc1cnccc1C(F)(F)F`, in experiment [1], the Ki entry was “Not Active”.
As for `O=C(O)c1ccccc1C(=O)Nc1ncccc1OCc1ccc(Cl)c(Cl)c1`, in experiment [1], the Ki entry was “Not Active”.
Still for that read-out and setting: then `CCC[C@H](C(=O)Nc1ccc(F)c(F)c1F)c1ccccc1`, with “Not Active”.
On to `Oc1cccc(Oc2ccnc(N3CCOCC3)c2)c1`, for which the Ki in experiment [1] (read-out: Ki) turned out to be 43.4 µM.
Take `O=C(O)c1ccccc1C(=O)N(Cc1cccnc1)Cc1ccc(Cl)cc1Cl`: in experiment [1], the Ki result is given as “Not Active”.
Take `Oc1cccc(Oc2c(F)c(F)nc(N3CCOCC3)c2F)c1`: in experiment [1] (read-out: Ki), the Ki turned out to be 8.6 µM.
Consider `CCc1ccc(CNc2ccc(S(N)(=O)=O)cc2)cc1`, for which, in experiment [1], the Ki entry is listed as “Not Active”.
As to `COc1cc(Cl)cc(Oc2ccnc(N3CCOCC3)c2)c1`, the Ki in experiment [1] (read-out: Ki) was 2.6 µM.
In the case of `Oc1ccc(-c2ccc(Oc3cccc(O)c3)cc2)cc1`, the Ki entry in experiment [1] is on record as “Not Active”.
As for `CCOc1cccc(Oc2cc(C)nc(N3CCOCC3)c2)c1`, in experiment [1] (read-out: Ki), the Ki was determined as 7.2 µM.
Regarding `COc1ccc(NC(=O)[C@H]2CCC(C)=C(C)[C@@H]2C(=O)O)c(N2CCOCC2)n1`, the Ki entry in experiment [1] is listed as “Not Active”.
Consider `Oc1ccc(-c2cc(Oc3cccc(O)c3)ccn2)cc1`, for which, in experiment [1] (read-out: Ki), the Ki is 3 µM.
In the case of `COc1ccc(-c2ccc(Oc3cccc(OC)c3)cn2)cc1`, the Ki result in experiment [1] is reported as “Not Active”.
Regarding `COc1cc(C)cc(Oc2cc(C)nc(N3CCOCC3)c2)c1`, the Ki in experiment [1] (read-out: Ki) is 1.2 µM.
Same read-out and setting: then `Cc1cc(Oc2cccc(O)c2)nc(-c2ccccc2)n1`, with 19.3 µM; and `COc1cc(C)cc(Oc2ccnc(N3CCOCC3)c2)c1`, with 5.6 µM.
For the molecule `Cc1cc(Oc2cccc(O)c2)cc(-c2ccccc2)n1`, the results for the Ki in experiment [2] (read-out: Ki) and in experiment [1] (read-out: Ki) were 101 µM and 0.039 µM, respectively.
For the molecule `COc1cccc(Oc2cc(C)nc(N3CCOCC3)c2)c1`, the inhibitory constant (Ki) result in experiment [2] was “Not Active”; in experiment [1] (read-out: Ki), 0.043 µM.
`COc1cccc(Oc2cc(C)nc(-c3ccccc3)c2)c1`: in experiment [1] (read-out: Ki), the Ki is 7.7 µM.
With `COc1ccc(C(=O)c2oc3ccccc3c2NC(=O)C(C)C)cc1Cl`, in experiment [1], the Ki result is “Not Active”.
As to `Oc1cccc(Oc2c(F)c(N3CCOCC3)nc(F)c2Cl)c1`, in experiment [1] (read-out: Ki), the Ki stood at 15.5 µM.
Still for that read-out and setting: then `Cc1cc(Oc2ccc(O)cc2)nc(-c2ccccc2)n1`, with 93.3 µM; and `COc1ccc(-c2cc(Oc3cc(C)cc(OC)c3)ccn2)cc1`, with 0.37 µM.
For `CC(=O)c1ccc(-c2ccc(C(=O)N3CCC(C(N)=O)CC3)o2)cc1`, the Ki result in experiment [1] is “Not Active”.
Regarding `COc1cccc(Oc2cc(C)nc(-c3ccccc3)n2)c1`, in experiment [1] (read-out: Ki), the Ki came out at 5.5 µM.
Still for that read-out and setting: then `NS(=O)(=O)c1ccc(NC2=CC(=O)C(=O)c3ccccc32)cc1`, with 99 µM.
Regarding `Oc1cccc(Oc2ccc(-c3cccc(O)c3)cc2)c1`, the Ki result in experiment [1] is listed as “Not Active”.
Regarding `CC(=O)O[C@@H]1C[C@H]2C(C)(C)C(=O)C=C[C@]2(C)[C@H]2CC[C@@]3(C)[C@H](c4ccoc4)C(=O)[C@H]4O[C@]43[C@@]21C` [EPOXYAZADIRADIONE], the half-inhibitory concentration (IC50) (commonly the concentration that inhibits the measured activity by half) in experiment [1] was 10 µM.
On to `Oc1ccc(-c2ccc(Oc3cccc(O)c3)cn2)cc1`, for which the Ki in experiment [1] (read-out: Ki) amounted to 67.6 µM.
Same read-out and setting: then `COc1cc(OC)cc(Oc2ccnc(N3CCOCC3)c2)c1`, with 122 µM.
`Oc1cccc(Oc2ccc(-c3ccc(O)c(O)c3)cc2)c1`: in experiment [1], the Ki entry is listed as “Not Active”.
`N#Cc1cccc(Oc2ccc(-c3cccc(O)c3)nc2)c1`: the Ki in experiment [1] (read-out: Ki) was 0.37 µM.
The same measure, in the same setting: then `COc1cccc(Oc2ccnc(N3CCOCC3)c2)c1`, with 22.9 µM; and `Cc1cc(Oc2cccc(C#N)c2)cc(N2CCOCC2)n1`, with 11.3 µM.
The same measure, in the same setting: the same measure for `COc1cccc(Oc2ccc(-c3cccc(OC)c3)nc2)c1`: 57.2 µM.
As to `CC1(C)CC(=O)C=C(Nc2ccc(S(N)(=O)=O)cc2)C1`, the Ki result in experiment [1] is on record as “Not Active”.
Same read-out and setting: the same measure for `COc1ccc(Oc2cc(C)nc(-c3ccccc3)n2)cc1`: “Not Active”.
Take `Oc1cccc(Oc2c(F)c(F)nc(N3CCCCC3)c2F)c1`: the Ki in experiment [1] (read-out: Ki) amounted to 28.6 µM.
For the molecule `COc1ccc(-c2cc(Oc3cc(C)cc(OC)c3)cc(C)n2)cc1`, the figures for the Ki in experiment [2] (read-out: Ki) and in experiment [1] (read-out: Ki) were 270 µM and 0.038 µM, respectively.
As to `CCOc1cccc(Oc2ccnc(N3CCOCC3)c2)c1`, the Ki in experiment [1] (read-out: Ki) was found to be 6.9 µM.
